In ChEMBL document CHEMBL3085638, “Synthesis of novel ciprofloxacin analogues and evaluation of their anti-proliferative effect on human cancer cell lines” (2013):
Calls of active or inactive are those of the source. No cut-off for these calls is given here.

Columns and labels:
CCRF-CEM [1] = assay: Antiproliferative activity against human CCRF-CEM cells assessed as cell viability at 50 uM by CellTiter assay relative to DMSO control; assay type: functional, cell-based
HCT-116 [2] = assay: Antiproliferative activity against human HCT116 cells assessed as cell viability at 50 uM after 72 hrs by CellTiter assay relative to DMSO control; assay type: functional; conditions: HCT-116, 72 h, read-out: Activity
Method in brief: (§1)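 ATCC-derived cells kept in EMEM with 10% FBS and 1% penicillin/streptomycin at 37 °C under 5% CO2. At 75–80% confluency, 5000 cells/well were seeded, then after 72 h exposed to 50 µM compound in triplicate for 72 h. CellTiter 96 AQueous One reagent was added for 1 h at 37 °C and formazan A490 read, with cell-free medium plus reagent as blank. Results are % of untreated control.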

CCRF-CEM [3] = assay: Antiproliferative activity against human CCRF-CEM cells assessed as cell viability at 50 uM after 72 hrs by CellTiter assay relative to DMSO control; assay type: functional; conditions: read-out: Activity; method in brief: as §1
MDA-MB-468 [4] = assay: Antiproliferative activity against human MDA-MB-468 cells assessed as cell viability at 50 uM after 72 hrs by CellTiter assay relative to DMSO control; assay type: functional; conditions: MDA-MB-468, 72 h, read-out: Activity; method in brief: as §1
CCRF-CEM [5] = assay: Antiproliferative activity against human CCRF-CEM cells assessed as cell viability at 50 uM after 24 hrs by CellTiter assay relative to DMSO control; assay type: functional; conditions: read-out: Activity
CCRF-CEM [6] = assay: Antiproliferative activity against human CCRF-CEM cells assessed as cell viability at 50 uM after 96 hrs by CellTiter assay relative to DMSO control; assay type: functional; conditions: read-out: Activity
CCRF-CEM [7] = assay: Antiproliferative activity against human CCRF-CEM cells assessed as cell viability at 50 uM after 48 hrs by CellTiter assay relative to DMSO control; assay type: functional; conditions: read-out: Activity
MDA-MB-468 [8] = assay: Antiproliferative activity against human MDA-MB-468 cells assessed as cell viability at 10 uM after 72 hrs by CellTiter assay; assay type: functional, cell-based
Method in brief: (§2)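 Doxorubicin was the positive control at 10 µM. ATCC cells were grown in EMEM with 10% FBS and 1% penicillin/streptomycin at 37 °C under 5% CO2, seeded at 5000 cells/well, and treated 72 h after seeding for a 72 h exposure. Viability was read by CellTiter 96 AQueous One reagent (1 h, 37 °C) as A490, minus a cell-free blank, and expressed as % of untreated control.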

CCRF-CEM [9] = assay: Antiproliferative activity against human CCRF-CEM cells assessed as cell viability at 10 uM after 72 hrs by CellTiter assay; assay type: functional, cell-based; method in brief: as §2
HCT-116 [10] = assay: Antiproliferative activity against human HCT116 cells assessed as cell viability at 10 uM after 72 hrs by CellTiter assay; assay type: functional, cell-based; method in brief: as §2

O=C(O)c1cn(C2CC2)c2cc(N3CCNCC3)c(F)cc2c1=O
Activity (CCRF-CEM [1]): Active

O=C(O)c1cn(C2CC2)c2cc(N3CCN(C(=O)CN4CCN(c5ccc(F)c(F)c5)CC4)CC3)c(F)cc2c1=O
viability at 50 µM (HCT-116 [2]): 35%
viability at 50 µM (CCRF-CEM [3]): 35%
viability at 50 µM (MDA-MB-468 [4]): 35%

O=C(O)c1cn(C2CC2)c2cc(N3CCN(C(=O)CN4CCN(C(c5ccc(F)cc5)c5ccc(F)cc5)CC4)CC3)c(F)cc2c1=O
viability at 50 µM (CCRF-CEM [5]): 19%
Activity (CCRF-CEM [1]; TDE = time-dependent effect): tde
viability at 50 µM (HCT-116 [2]): 35%
viability at 50 µM (CCRF-CEM [6]): 43%
viability at 50 µM (CCRF-CEM [3]): 38%
viability at 50 µM (MDA-MB-468 [4]): 35%
viability at 50 µM (CCRF-CEM [7]): 27%

O=C(O)c1cn(C2CC2)c2cc(N3CCN(C(=O)CN4CCN(C(c5ccccc5)c5ccccc5)CC4)CC3)c(F)cc2c1=O
viability at 50 µM (MDA-MB-468 [4]): ≤ 35%

COc1cccc2c1C(=O)c1c(O)c3c(c(O)c1C2=O)C[C@@](O)(C(=O)CO)C[C@@H]3O[C@H]1C[C@H](N)[C@H](O)[C@H](C)O1
Activity (MDA-MB-468 [8]): Active
Activity (CCRF-CEM [9]): Active
Activity (HCT-116 [10]): Active
